Assay results published in ChEMBL document CHEMBL1150216, “Flavonol glycosides and steroidal saponins from the leaves of Cestrum nocturnum and their cytotoxicity” (J Nat Prod, 2001).
Values after ≈ are worked out from the molar mass of the structure shown.

Columns and labels:
HSC-2 = test: Cytotoxicity against human HSC2 cells after 24 by MTT assay; format: functional; details: read-out: LD50 (the source's name)
[1] = Cytotoxicity against human HGF cells after 24 by MTT assay; format: cell-based; details: read-out: LD50 (the source's name)
Outline: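 Primary human gingival fibroblasts from a healthy person's gingival biopsy, explant-cultured in α-MEM with 30% FBS and antibiotics, used at passages 5–7. Cells were seeded at 6×10^3 into 96-well plates for 24 h, PBS-washed, and exposed to compound for 24 h. Viability was read by MTT (0.2 mg/mL, 4 h), DMSO lysis and A540, giving LD50 in µg/mL.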

Compound | CC50 (HSC-2) | CC50 [1]
C[C@@H]1CC[C@@]2(OC1)O[C@H]1C[C@H]3[C@@H]4CC=C5C[C@@H](O[C@@H]6O[C@H](CO)[C@H](O[C@@H]7O[C@H](CO)[C@@H](O)[C@H](O[C@@H]8OC[C@@H](O)[C@H](O)[C@H]8O)[C@H]7O[C@@H]7O[C@H](CO)[C@@H](O)[C@H](O)[C@H]7O)[C@H](O)[C@H]6O)[C@H](O)C[C@]5(C)[C@H]4CC[C@]3(C)[C@H]1[C@@H]2C | 12 µg/mL (≈ 11.4 µM) | 37 µg/mL (≈ 35.3 µM)
C[C@@H]1CC[C@@]2(OC1)O[C@H]1[C@@H](O)[C@H]3[C@@H]4CC=C5C[C@@H](O[C@@H]6O[C@H](CO)[C@H](O[C@@H]7O[C@H](CO)[C@@H](O)[C@H](O[C@@H]8OC[C@@H](O)[C@H](O)[C@H]8O)[C@H]7O[C@@H]7O[C@H](CO)[C@@H](O)[C@H](O[C@@H]8O[C@H](CO)[C@@H](O)[C@H](O)[C@H]8O)[C@H]7O)[C@H](O)[C@H]6O)[C@H](O)C[C@]5(C)[C@H]4CC[C@]3(C)[C@H]1[C@@H]2C | 4.4 µg/mL (≈ 3.59 µM) | 22 µg/mL (≈ 17.9 µM)
C[C@@H]1CC[C@@]2(OC1)O[C@H]1C[C@H]3[C@@H]4CC=C5C[C@@H](O[C@@H]6O[C@H](CO)[C@H](O[C@@H]7O[C@H](CO)[C@@H](O)[C@H](O[C@@H]8OC[C@@H](O)[C@H](O)[C@H]8O)[C@H]7O[C@@H]7O[C@H](CO)[C@@H](O)[C@H](O)[C@H]7O)[C@H](O)[C@H]6O)[C@H](O)C[C@]5(C)[C@H]4CC[C@]3(C)[C@@]1(O)[C@@H]2C | 13 µg/mL (≈ 12.2 µM) | 58 µg/mL (≈ 54.5 µM)
C[C@@H]1CC[C@@]2(OC1)O[C@H]1C[C@H]3[C@@H]4CC=C5C[C@@H](O[C@@H]6O[C@H](CO)[C@H](O[C@@H]7O[C@H](CO)[C@@H](O)[C@H](O[C@@H]8OC[C@@H](O)[C@H](O)[C@H]8O)[C@H]7O[C@@H]7O[C@H](CO)[C@@H](O)[C@H](O[C@@H]8O[C@H](CO)[C@@H](O)[C@H](O)[C@H]8O)[C@H]7O)[C@H](O)[C@H]6O)[C@H](O)C[C@]5(C)[C@H]4CC[C@]3(C)[C@@]1(O)[C@@H]2C | 5.5 µg/mL (≈ 4.48 µM) | 34 µg/mL (≈ 27.7 µM)
C[C@@H]1CC[C@@]2(OC1)O[C@H]1C[C@H]3[C@@H]4CC=C5C[C@@H](O[C@@H]6O[C@H](CO)[C@@H](O[C@@H]7O[C@@H](C)[C@H](O[C@@H]8O[C@@H](C)[C@H](O)[C@@H](O)[C@H]8O)[C@@H](O)[C@H]7O)[C@H](O)[C@H]6O[C@@H]6O[C@@H](C)[C@H](O)[C@@H](O)[C@H]6O)CC[C@]5(C)[C@H]4CC[C@]3(C)[C@H]1[C@@H]2C [PENNOGENIN RAHAMNOSYL CHACOTRIOSIDE] | 2 µg/mL (≈ 1.97 µM) | 2.8 µg/mL (≈ 2.76 µM)
C[C@@H]1CC[C@@]2(OC1)O[C@H]1C[C@H]3[C@@H]4CC=C5C[C@@H](O[C@@H]6O[C@H](CO)[C@@H](O[C@@H]7O[C@@H](C)[C@H](O[C@@H]8O[C@@H](C)[C@H](O)[C@@H](O)[C@H]8O)[C@@H](O)[C@H]7O)[C@H](O)[C@H]6O[C@@H]6O[C@@H](C)[C@H](O)[C@@H](O)[C@H]6O)[C@H](O)C[C@]5(C)[C@H]4CC[C@]3(C)[C@H]1[C@@H]2C | 5.5 µg/mL (≈ 5.33 µM) | 9.1 µg/mL (≈ 8.82 µM)
C[C@@H]1CC[C@@]2(OC1)O[C@H]1C[C@H]3[C@@H]4CC=C5C[C@@H](O[C@@H]6O[C@H](CO)[C@H](O[C@@H]7O[C@H](CO)[C@@H](O)[C@H](O[C@@H]8OC[C@@H](O)[C@H](O)[C@H]8O)[C@H]7O[C@@H]7O[C@H](CO)[C@@H](O)[C@H](O[C@@H]8O[C@H](CO)[C@@H](O)[C@H](O)[C@H]8O)[C@H]7O)[C@H](O)[C@H]6O)[C@H](O)C[C@]5(C)[C@H]4CC[C@]3(C)[C@H]1[C@@H]2C | 2.7 µg/mL (≈ 2.23 µM) | 31 µg/mL (≈ 25.6 µM)
C[C@@H]1O[C@@H](OC[C@H]2O[C@@H](Oc3c(-c4ccc(O)cc4)oc4cc(O)cc(O)c4c3=O)[C@H](O[C@@H]3OC[C@@H](O)[C@H](O)[C@H]3O)[C@@H](O)[C@@H]2O)[C@H](O)[C@H](O)[C@H]1O [CAMELLIASIDE B] | > 400 µg/mL | > 400 µg/mL
